Here are results for 7 compounds from ChEMBL document CHEMBL2311502, “Discovery of novel and ligand-efficient inhibitors of Plasmodium falciparum and Plasmodium vivax N-myristoyltransferase” (J Med Chem, 2013).

Calls of active or inactive are those of the source. No cut-off for these calls is given here.

In test [1] the target is T1, Glycylpeptide N-tetradecanoyltransferase (Plasmodium falciparum (isolate 3D7), UniProt Q8ILW6).
T1 sequence (Q8ILW6 whole entry): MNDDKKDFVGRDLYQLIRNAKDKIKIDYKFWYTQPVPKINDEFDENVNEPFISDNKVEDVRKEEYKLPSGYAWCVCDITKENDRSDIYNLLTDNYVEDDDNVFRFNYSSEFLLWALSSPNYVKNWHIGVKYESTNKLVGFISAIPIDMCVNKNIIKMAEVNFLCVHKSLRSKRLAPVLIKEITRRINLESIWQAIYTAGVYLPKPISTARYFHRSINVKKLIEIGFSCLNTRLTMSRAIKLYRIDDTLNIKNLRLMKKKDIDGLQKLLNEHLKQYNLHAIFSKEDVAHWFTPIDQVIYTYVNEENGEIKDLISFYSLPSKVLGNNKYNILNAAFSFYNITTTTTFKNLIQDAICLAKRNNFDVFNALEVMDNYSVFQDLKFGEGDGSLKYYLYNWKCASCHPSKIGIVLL
Nature of the test: Binding affinity to Plasmodium falciparum NMT using GSNKSKPKDASQRRR-NH2 as substrate after 10 to 20 mins by CPM fluorescence assay. An outline of the steps: (§1)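 Ki derived from enzyme IC50 by the Cheng–Prusoff equation, which corrects for the differing Michaelis constants of each NMT. Each IC50 is the mean of two or more determinations.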

Test [2] addresses Glycylpeptide N-tetradecanoyltransferase 1 (Homo sapiens) (UniProt P30419). Nature of the test: Inhibition of human NMT1.
The next test deals with Plasmodium falciparum. Nature of the test: Antiplasmodium activity against Chloroquine-sensitive later trophozoite form of Plasmodium falciparum 3D7 assessed as parasite growth inhibition after 48 hrs by FACS flow cytometric analysis. It counts as functional, organism-based. The settings on record: 3D7, 48 h. On the technique in general: A flow cytometer gives signals particle by particle.

Test [3] concerns the target T2, Glycylpeptide N-tetradecanoyltransferase 1 (Homo sapiens, UniProt P30419).
T2 sequence (P30419 whole entry): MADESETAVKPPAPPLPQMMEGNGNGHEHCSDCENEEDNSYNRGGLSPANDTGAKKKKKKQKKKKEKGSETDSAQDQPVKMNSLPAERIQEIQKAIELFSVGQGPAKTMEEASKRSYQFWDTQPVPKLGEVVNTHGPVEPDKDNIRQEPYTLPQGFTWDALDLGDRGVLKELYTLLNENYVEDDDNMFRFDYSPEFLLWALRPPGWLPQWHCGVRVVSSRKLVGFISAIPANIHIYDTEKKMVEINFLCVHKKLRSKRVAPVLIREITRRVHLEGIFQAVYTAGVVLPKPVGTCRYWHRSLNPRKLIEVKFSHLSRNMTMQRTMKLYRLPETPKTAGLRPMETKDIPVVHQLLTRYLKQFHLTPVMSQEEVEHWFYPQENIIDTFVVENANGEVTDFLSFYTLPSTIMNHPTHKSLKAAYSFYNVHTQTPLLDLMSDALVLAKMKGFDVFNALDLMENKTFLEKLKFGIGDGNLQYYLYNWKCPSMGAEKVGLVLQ
Put plainly: Binding affinity to human NMT1 after 10 to 20 mins by CPM fluorescence assay. An outline of the steps:
as §1

Test [4] in a line: Binding affinity to recombinant Plasmodium vivax NMT using GSNKSKPKDASQRRR-NH2 as substrate after 10 to 20 mins by CPM fluorescence assay. An outline of the steps: as §1

As for `CCOC(=O)c1sc2ccccc2c1OC1CCNCC1`, the results for the Ki in test [1], in test [3] and in test [4] were 1.3 µM, greater than 100 µM and 1.32 µM, respectively. For the same compound, in test [2], the “inhibition activity call (active/not active)” value was “inactive”. Also, the half-maximal effective concentration (EC50) (commonly the concentration that produces a half-maximal response) with Plasmodium falciparum is 14.6 µM.
With `O=C(NCc1ccccc1)c1sc2ccccc2c1OC1CCNCC1`, the Ki (commonly the dissociation constant of the complex between target and ligand, obtained from inhibition or displacement) in test [1] is 10.7 µM; in test [3], 4.76 µM; in test [4], 1.32 µM. The “inhibition activity call (active/not active)” value in test [2] is “Active”. For the same compound, the EC50 in the test on Plasmodium falciparum stood at 8.1 µM.
For `COc1cccc(COC(=O)c2sc3ccccc3c2OC2CCNCC2)c1`, the inhibitory constant (Ki) in test [1] came out at 0.83 µM. Besides, the “inhibition activity call (active/not active)” value in test [2] was “Active”. The concentration giving a half-maximal response (EC50) in the test with Plasmodium falciparum came out at 2 µM.
For `CCOC(=O)c1oc2ccccc2c1OC1CCNCC1`, the values for the Ki in test [1], in test [3] and in test [4] were 4.47 µM, greater than 100 µM and 1.74 µM, respectively. Moreover, in test [2], the “inhibition activity call (active/not active)” value is “inactive”. Further, the EC50 in the test on Plasmodium falciparum is 61.4 µM.
For `O=C(OCc1ccccc1)c1sc2ccccc2c1OC1CCNCC1`, in that order: 3.37 µM, 4.41 µM, 2.16 µM, “Active” and 4.2 µM.
For the compound `COc1cccc(CNC(=O)c2sc3ccccc3c2OC2CCNCC2)c1`, the inhibitory constant (Ki) in test [1] is greater than 100 µM; in test [3], greater than 100 µM; in test [4] it was 2.7 µM. Moreover, the “inhibition activity call (active/not active)” value in test [2] is “inactive”.
As for `CCOC(=O)c1oc2cccc(OC3CCNCC3)c2c1C`, the inhibition constant Ki in test [1] was 13.6 µM; in test [3] it was greater than 100 µM; in test [4], 14.9 µM. Moreover, in test [2], the “inhibition activity call (active/not active)” value is “inactive”.
